Experimental data published in paper PMC3447631 (Chemistry & biology, 2012).
Converted amounts (≈) assume the structure as drawn.

Columns and labels:
INS1 and INS2 genes = test: Insulin gene mRNA in MIN6 cells after prolonged fatty acid exposure; type: cell-based, murine; settings: 0.08mM Oleate or 0.02mM Palmitate, 110 days
HNF4α gene expression [1] = test: HNF4α mRNA expression in MIN6 cells; type: cell-based, murine; settings: for effect of fatty acid on HNF4α gene in MIN6: 0.08mM Oleate or 0.02mM Palmitate, 110 days
[2] = test system: endogenous insulin promoter; test: Endogenous insulin mRNA; type: cell-based, human; settings: for effect of fatty acid on insulin gene expression (quantitative RT-PCR): T6PNE, 1μM tamoxifen, 48 hours; for effect on endogenous insulin expression / insulin promoter activity: T6PNE cells
Outline: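 Q-PCR of endogenous insulin mRNA in T6PNE cells after 48 h exposure to test compound across a concentration series. For fatty acids, cells got 1μM tamoxifen plus fatty acid or DMSO vehicle for 48 hours before RNA harvest. Insulin mRNA was normalized to GAPDH or 18S rRNA; mean ± SE, n=3.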

human insulin promoter = test: Human insulin promoter-GFP transgene assay in T6PNE cells; type: cell-based; settings: for effect of reported HNF4α ligands on insulin promoter activity: 48 hours, 0.5 μM or 1 μM tamoxifen
Outline: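 T6PNE cells carry a lentiviral human insulin promoter–GFP transgene. Cells were treated for 48 hours; where stated, tamoxifen was 0.5 or 1 μM and fatty acids 0.12 mM. The green channel was imaged and percent GFP+ cells normalized to total cells per well.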

HNF4α DNA binding = molecular target: T1, HNF4α DNA binding (Homo sapiens, UniProt P41235); test: HNF4α DNA binding, HNF TransAM ELISA on HepG2 nuclear extracts; type: cell-based; settings: HepG2 incubated overnight with compound
T1 sequence (P41235 1-474): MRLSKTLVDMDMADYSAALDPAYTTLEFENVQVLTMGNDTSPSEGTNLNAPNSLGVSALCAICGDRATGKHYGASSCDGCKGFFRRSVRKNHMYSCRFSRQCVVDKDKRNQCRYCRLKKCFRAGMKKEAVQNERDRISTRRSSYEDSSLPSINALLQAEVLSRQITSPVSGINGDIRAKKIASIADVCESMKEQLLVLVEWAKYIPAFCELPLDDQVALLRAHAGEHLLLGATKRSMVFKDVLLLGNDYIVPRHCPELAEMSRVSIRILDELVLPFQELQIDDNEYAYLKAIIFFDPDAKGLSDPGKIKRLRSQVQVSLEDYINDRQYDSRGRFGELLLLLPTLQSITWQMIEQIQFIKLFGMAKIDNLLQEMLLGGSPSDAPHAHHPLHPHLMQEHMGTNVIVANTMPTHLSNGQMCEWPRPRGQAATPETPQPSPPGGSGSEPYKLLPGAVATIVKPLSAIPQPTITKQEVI
Outline: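 HepG2 cells were incubated overnight with test compound. Nuclear protein extracts (5μg) were added to wells bearing an oligonucleotide with an HNF4α binding site. Bound HNF4α was detected with an anti-HNF4α antibody (ELISA). Mean ± SD, n=3 biological replicates; Student's t-test.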

HNF4α = molecular target: T2, HNF4α (Homo sapiens, UniProt P41235); test: DARTS assay in HepG2 cells; type: binding; settings: HepG2, 20μM, 24hr, subtilisin
T2 sequence (P41235 1-474): T1 sequence (P41235 1-474)
Outline: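 DARTS: HepG2 cells were treated with DMSO or test compound at 20μM for 24hr. Read-out is the ligand-induced change in HNF4α sensitivity to proteolysis.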

tumor cell lines = test: Toxicity to tumor cell lines versus cultured primary cells in vitro; type: cell-based
PPARγ = type: cell-based; settings: PPRE-Luc, HeLa
Outline: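 HeLa cells were co-transfected with a PPRE-Luc reporter, with or without a PPARγ expression vector, then treated with test compound. Read-out was luciferase activity; mean ± SE, n=3.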

Plasma stability = type: in vitro ADME; settings: after 3 h
PPARα = PPARα (Homo sapiens, UniProt Q07869); test: PPRE-luciferase reporter assay with PPARα co-transfection; type: cell-based
PPARα, sequence (Q07869 whole entry, species assumed): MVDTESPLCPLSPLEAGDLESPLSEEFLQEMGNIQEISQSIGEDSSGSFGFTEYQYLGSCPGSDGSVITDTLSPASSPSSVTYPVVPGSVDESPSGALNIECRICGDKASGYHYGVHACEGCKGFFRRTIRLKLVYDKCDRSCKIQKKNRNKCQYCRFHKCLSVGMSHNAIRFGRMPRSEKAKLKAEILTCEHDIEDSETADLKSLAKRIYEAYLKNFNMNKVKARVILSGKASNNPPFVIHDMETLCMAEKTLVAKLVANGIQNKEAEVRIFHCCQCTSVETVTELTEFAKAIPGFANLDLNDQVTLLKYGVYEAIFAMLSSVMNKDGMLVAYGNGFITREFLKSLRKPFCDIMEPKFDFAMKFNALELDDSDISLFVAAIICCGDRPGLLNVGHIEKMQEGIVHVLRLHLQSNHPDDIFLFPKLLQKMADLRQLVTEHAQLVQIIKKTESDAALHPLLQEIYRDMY

p57Kip2 expression = test: Kip2 mRNA in T6PNE cells; type: cell-based, human
Outline: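 Kip2 mRNA in T6PNE cells measured by Q-PCR, normalized to 18s rRNA. Treated and DMSO vehicle cells were compared by Student's t-test.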

Solubility = type: physicochemical
full-length HNF4α = full-length HNF4α (Rattus norvegicus, UniProt P22449); test: Direct binding by quenching of HNF4α aromatic amino acid fluorescence; settings: Hill equation analysis
full-length HNF4α, sequence (P22449 whole entry): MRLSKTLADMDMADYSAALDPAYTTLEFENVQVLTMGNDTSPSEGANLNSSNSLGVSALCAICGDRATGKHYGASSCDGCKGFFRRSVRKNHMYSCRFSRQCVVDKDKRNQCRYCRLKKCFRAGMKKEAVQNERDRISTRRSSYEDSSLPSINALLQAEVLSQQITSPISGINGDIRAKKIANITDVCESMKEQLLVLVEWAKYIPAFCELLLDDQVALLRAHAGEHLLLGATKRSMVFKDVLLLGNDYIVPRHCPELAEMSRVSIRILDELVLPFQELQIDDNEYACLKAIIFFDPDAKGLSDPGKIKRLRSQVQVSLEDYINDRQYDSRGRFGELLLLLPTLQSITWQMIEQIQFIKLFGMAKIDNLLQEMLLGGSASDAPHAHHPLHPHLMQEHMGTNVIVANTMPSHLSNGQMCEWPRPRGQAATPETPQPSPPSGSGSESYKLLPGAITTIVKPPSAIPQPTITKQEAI

HNF4α gene expression [3] = test: HNF4α mRNA expression in HepG2 cells; type: cell-based; settings: 48 hours
Outline: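 HNF4α mRNA in treated HepG2 cells measured by Q-PCR and normalized to 18S rRNA. Differences in expression assessed by Student's t-test.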

[4] = test system: E47 and PDX-1 binding to the human insulin promoter; test: ChIP of E47 and PDX-1 on the human insulin promoter in T6PNE cells; type: cell-based; settings: 5μM, 48 hours
Outline: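 T6PNE cells were given 1μM tamoxifen plus DMSO or 5μM test compound for 48 hours. ChIP used anti-E47 and anti-PDX-1 antibodies, followed by Q-PCR with primers for the E-box and A-box elements of the insulin promoter. Treated and vehicle binding were compared by Student's t-test.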

PPARδ = PPARδ (Homo sapiens, UniProt Q03181); test: PPRE-luciferase reporter assay with PPARδ co-transfection; type: cell-based
PPARδ, sequence (Q03181 whole entry, species assumed): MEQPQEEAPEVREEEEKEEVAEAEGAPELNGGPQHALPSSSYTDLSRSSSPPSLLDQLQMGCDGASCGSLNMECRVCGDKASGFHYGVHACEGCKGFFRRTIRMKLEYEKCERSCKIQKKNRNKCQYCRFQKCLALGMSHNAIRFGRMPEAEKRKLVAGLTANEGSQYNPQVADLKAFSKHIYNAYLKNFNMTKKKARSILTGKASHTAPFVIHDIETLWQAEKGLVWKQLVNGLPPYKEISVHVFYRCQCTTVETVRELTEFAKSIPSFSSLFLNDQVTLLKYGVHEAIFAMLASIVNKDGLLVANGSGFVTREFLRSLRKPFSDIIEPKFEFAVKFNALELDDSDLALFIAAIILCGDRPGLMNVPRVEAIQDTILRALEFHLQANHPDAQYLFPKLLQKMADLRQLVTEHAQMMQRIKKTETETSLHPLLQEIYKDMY

Plasma protein binding = type: in vitro ADME; settings: after 4 h
[5] = Hepatic microsomal stability; type: in vitro ADME; settings: after 1.25 h
HNF4α gene expression [6] = test: HNF4α mRNA expression in T6PNE cells; type: cell-based, human
[7] = test system: modified estrogen receptor (E47MER); test: Counterscreen: prevention of E47MER translocation; type: cell-based

With `CCCCCCCC/C=C\CCCCCCCC(=O)O` [oleate, reference compound] the “effect on INS2 gene in MIN6” value (INS1 and INS2 genes) was “inhibited” and the “effect of fatty acid on HNF4α gene in MIN6” value (HNF4α gene expression [1]) was “inhibited”.
For `CCCCC/C=C\C/C=C\CCCCCCCC(=O)O` [linoleic acid], the “effect of fatty acid on insulin gene expression (quantitative RT-PCR)” value (“effect of fatty acid … (quantitative RT-PCR)” for short) [2] was “inhibited”.
In the case of `CC(C)(CCCCCCCCCCC(C)(C)CC(=O)O)CC(=O)O` [Medica-16, 3,3,14,14-tetramethylhexadecanedioic acid], the “effect of reported HNF4α ligands on insulin promoter activity” value (human insulin promoter) is reported as “none of these compounds had consistent and robust effects”.
With `Cc1nc2ccccc2n1Cc1cc([N+](=O)[O-])ccc1O` [BI6018] the “effect on HNF4α DNA binding” value (HNF4α DNA binding) was “inactive”, the “effect on HNF4α protease sensitivity (DARTS)” value (“effect … (DARTS)” for short) (HNF4α) was “no effect” and the “activity in the insulin promoter assay” value (human insulin promoter) was “inactive”.
For “3-methyl-2-nitronaphthofuran [Compound 5]”, the “effect of reported HNF4α ligands on insulin promoter activity” value (human insulin promoter) was “none of these compounds had consistent and robust effects”.
For `Cc1nc2ccccc2n1S(=O)(=O)c1cc([N+](=O)[O-])ccc1Cl` [BIM5078, 1-(2′-chloro-5′-nitrobenzenesulfonyl)-2-methylbenzimidazole], the “toxicity to tumor cell lines in vitro” value (tumor cell lines) was “toxic”, the “effect on HNF4α DNA binding” value (HNF4α DNA binding) was “active but less potent” and the “PPRE activation enhanced by co-transfection with PPARγ expression vector” value (PPARγ) was about 4 fold. For the same molecule, the “activity as PPARγ agonist” value (PPARγ) was “had activity as PPARγ agonists”, the PPRE activation (PPARγ; without PPARγ expression vector) was 2 fold and the “plasma stability, remaining” value (Plasma stability) was 8%. For the same molecule, the “luciferase activity with PPARα co-transfected” value (PPARα) was “no change in luciferase activity”, the “effect on Kip2 expression” value (p57Kip2 expression) was “potently decreased” and the “effect … (DARTS)” value (HNF4α) was “induced altered HNF4α protease sensitivity”. The solubility at 18 h (Solubility) was 0.17 µg/mL (≈ 0.483 µM), the IC50 ([2]; Homo sapiens, 48 h, read-out: IC50, inhibition of endogenous insulin expression) was 930 nM and the “effect on endogenous insulin expression / insulin promoter activity” value [2] was “had activity”. For the same molecule, the “effect on HNF4α expression in MIN6” value (HNF4α gene expression [1]; 5 hours) was “potently repressed”, the “Hill coefficient of binding” value (full-length HNF4α) was 0.9 ± 0.3 and the “effect on HNF4α expression in HepG2” value (HNF4α gene expression [3]) was “potently repressed”. The “association of E47 with the distal (E2) E-box of the insulin promoter” value [4] was “significantly decreased”, the “association of PDX-1 at A-boxes (A1, A3, A5) of the insulin promoter” value [4] was “significantly decreased” and the “luciferase activity with PPARδ co-transfected” value (PPARδ) was “no change in luciferase activity”. For the same molecule, the “binding to plasma proteins, bound” value (Plasma protein binding) was 98%, the “microsomal stability, remaining” value [5] was 32% and the “effect on HNF4α expression in T6PNE” value (HNF4α gene expression [6]; 48 hours) was “potently repressed”. The “estrogenic antagonism / tamoxifen-like activity (E47MER translocation)” value [7] was “passed the counterscreen”.
In the case of `CC(=O)O` [acetic], the “effect of fatty acid … (quantitative RT-PCR)” value [2] is reported as “did not have an effect”.
In the case of `CCCC(=O)O` [butyric], the “effect of fatty acid … (quantitative RT-PCR)” value [2] is reported as “did not have an effect”.
With `CCCCCCCCCCCCCCCC(=O)O` [palmitate, reference compound] the “effect on INS2 gene in MIN6” value (INS1 and INS2 genes) was “inhibited”, the “effect of fatty acid … (quantitative RT-PCR)” value [2] was “dose-dependent decrease” and the “effect of fatty acid on HNF4α gene in MIN6” value (HNF4α gene expression [1]) was “inhibited”. For the same molecule, the “effect of fatty acid on HNF4α mRNA levels in T6PNE” value (HNF4α gene expression [6]; 48 hour treatment, with tamoxifen) was “significantly inhibited”.
In the case of `O=[N+]([O-])c1ccc2nc(-c3ccco3)[nH]c2c1` [compound 5816458], the “estrogenic antagonism / tamoxifen-like activity (E47MER translocation)” value [7] is reported as “estrogenic antagonists”.
For `CCCCCS(=O)(=O)NC(=O)c1ccc2nc(C)n(Cc3ccc(Cl)cc3Cl)c2c1` [FK614, reference compound], the “effect on HNF4α DNA binding” value (HNF4α DNA binding) was “inactive”, the “activity as PPARγ agonist” value (PPARγ) was “had activity as PPARγ agonists” and the “effect on Kip2 expression” value (p57Kip2 expression) was “no effect”. The “effect … (DARTS)” value (HNF4α) was “no effect”, the “effect on endogenous insulin expression / insulin promoter activity” value [2] was “no effect” and the “Hill coefficient of binding” value (full-length HNF4α) was 0.6 ± 0.1.
